# Screening data: PubChem, The Scripps Research Institute Molecular Screening Center
# V1aR counter: agonists of human V1a receptor, primary screen, counter-screen for OXTR agonist project, fluorescence, CHO-V1R cells | Fluo-8 calcium fluorescence, agonist mode; 0% DMSO, 100% 3 nM vasopressin | activation, % at 3 µM | hit rate 0.25% among 320,000 | AID 2797, 2010;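 active means activation above the mean activation of all tested compounds plus 3 SD, per screening run, cut at about 20% in these data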;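 further: signal is peak over basal fluorescence ratio across a 100 second FLIPR read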
# OXTR potentiate: human OXTR potentiators, primary screen, fluorescence, CHO-OTR cells, Fluo-8 calcium; Fluo-8 calcium fluorescence, potentiator mode; 0% = oxytocin EC15, 100% = EC100; hit rate 0.061% among 320,000; activation, % at 3 µM; Oxytocin receptor (Homo sapiens), P30559; AID 2445, 2010;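 active means activation above that plate's cutoff, the mean activation of tested compounds plus 3 SD, cut at about 6.6% in these data, passing the limit was not always enough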;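 further: 100% uses oxytocin at 75 nM as the full agonist control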
# Target sequence (P30559 whole entry, looked up): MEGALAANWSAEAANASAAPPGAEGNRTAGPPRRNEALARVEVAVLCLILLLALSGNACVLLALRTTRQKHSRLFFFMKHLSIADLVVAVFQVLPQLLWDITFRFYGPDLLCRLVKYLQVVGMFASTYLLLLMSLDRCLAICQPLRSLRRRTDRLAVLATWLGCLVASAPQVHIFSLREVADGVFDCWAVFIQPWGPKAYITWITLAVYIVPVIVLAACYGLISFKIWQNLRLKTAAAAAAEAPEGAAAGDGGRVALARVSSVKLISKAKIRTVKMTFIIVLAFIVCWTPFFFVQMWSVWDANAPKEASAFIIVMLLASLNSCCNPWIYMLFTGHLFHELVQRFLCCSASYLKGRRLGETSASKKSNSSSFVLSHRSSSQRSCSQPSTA
#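 Material: CHO-OTR cells, human receptor; compound dosing: single dose, 3.0 µM nominal final compound concentration; schedule: 6 min compound pre-incubation at room temperature, 100 s kinetic read; measured by: kinetic Fluo-8 calcium fluorescence; read-out basis: % activation vs EC15 and EC100 oxytocin; controls: EC15 oxytocin alone as 0%, 75 nM oxytocin as 100%; replicates: singlicate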
# OX1R antag-1: OX1R (HCRTR1) antagonists, primary screen, fluorescence, CHO/OX1R cells, Fluo-8 calcium, orexin A; Orexin/Hypocretin receptor type 1 (Homo sapiens), O43613; Fluo-8 calcium fluorescence; inhibition, % at 5 µM; hit rate 0.43% among 330,000;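 active means inhibition above its plate's threshold, mean inhibition of all tested compounds on the plate plus 3 SD, cut at about 37% in these data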;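 further: 0% = orexin A challenge wells and 100% = SB-334867-A antagonist wells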
# CHO parental Ca: ATP-evoked calcium signal inhibitors, parental CHO, primary screen, counter-screen for OX1R antagonist project, cell-based, fluorescence, Fluo-8 calcium dye; hit rate 0.63% among 330,000; inhibition, % at 5.6 µM; parental CHO-K1, ATP-induced calcium, Fluo-8 fluorescence; AID 463079, 2010;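 active means inhibition above that plate's mean sample inhibition plus 3 SD, cut at about 26% in these data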;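 further: 0% = ATP-challenged DMSO wells and 100% = DMSO wells without ATP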
#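 material = parental CHO cells | also added = ATP as calcium-mobilizing challenge | dosing = single point at 5.6 µM | detection = intracellular calcium via Fluo-8 no-wash fluorescent dye | read-out = % inhibition | benchmarks = low control ATP plus DMSO, high control DMSO only | repeats = one well per compound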
# OXTR ag: human OXTR agonists, primary screen, fluorescence, CHO-OTR cells, Fluo-8 calcium; Fluo-8 calcium fluorescence; normalized: DMSO 0%, oxytocin 100%; AID 2435, 2010; activation, % at 3 µM; hit rate 0.32% among 320,000; Oxytocin receptor (Homo sapiens), P30559;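 active means activation above the mean of all tested compounds plus 3 SD, cutoff set per screening run, cut at about 20% in these data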;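 further: peak over basal fluorescence ratio from a 100 s FLIPR kinetic read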
# OX1R antag-2: antagonists of human orexin 1 receptor (OX1R); inhibition, % at 6.6 µM; OX1R-expressing cells, FRET antagonist read-out; Orexin/Hypocretin receptor type 1 (Homo sapiens), O43613; hit rate 1.8% among 330,000; in the data active means inhibition mostly above about 38%, no sharp cut-off; inactive means mostly below about 40%;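 further: 0% = agonist challenge alone and 100% = reference antagonist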
# Numbers without * were called inactive; . = no result shown. Compounds with a hit are over-represented: about 2.7% of the library has one in this group of screens.
SMILES,V1aR counter,OXTR potentiate,OX1R antag-1,CHO parental Ca,OXTR ag,OX1R antag-2
COc1ccc(N2CC(C(=O)N3CCN(c4ccccc4)CC3)CC2=O)cc1 (stereo unspecified),0,10,-9,-7,0,9
CC1CCN(C2=C(NS(=O)(=O)c3ccc(Br)cc3)C(=O)c3ccccc3C2=O)CC1,-2,-11,-36,-26,-3,56*
COc1cccc(NC(=O)Cn2nnc(C(=O)Nc3cc(Cl)ccc3OC)c2N)c1,1,-5,-4,4,1,10
O=C(CSc1nc2ccccc2s1)CSc1nc2ccccc2s1,-1,-10,-23,-11,-2,45*
O=C(N/N=C/c1ccc([N+](=O)[O-])s1)c1ccncc1,0,-9,-4,-4,0,72*
COC(=O)CC1C(=O)NCCN1C(=O)c1cc([N+](=O)[O-])ccc1Cl (stereo unspecified),-1,-12,-29,4,2,4
CCOc1ncccc1C(=O)Nc1cc2c(cc1Br)OCCO2,0,-3,22,-30,-1,40*
CC1=NN(CCc2ccccn2)C(=O)CC1,0,-5,-18,-5,0,12
CN(C)CCCn1c(SCC(=O)N2c3ccccc3Sc3ccccc32)nc2ccccc2c1=O,4,-8,1,-1,10,21
COc1ccccc1OCC(=O)NC1CC(C)(C)NC(C)(C)C1,2,1,-9,-9,1,15
O=C(Nc1cccc(S(=O)(=O)N2CCCCC2)c1)c1ccc([N+](=O)[O-])o1,1,-3,-24,-10,1,28
C=CCn1c(SCC(=O)Nc2ccc3c(c2)OCO3)nnc1-c1cc(Br)ccc1O,2,-4,-15,-23,0,65*
O=C(N/N=C/c1cccs1)c1cc(-c2ccc(Cl)s2)[nH]n1,6,-12,9,-4,1,59*
CCOc1ccc2nc3cc(NCc4ccc(OC)cc4)ccc3c(N)c2c1,0,-7,10,2,2,44*
CCn1c2ccccc2c2cc(NC(=O)c3ccc(Br)o3)ccc21,0,-3,48*,-7,0,85*
O=[N+]([O-])c1ccc(O)c2cccnc12,0,-8,-10,-4,-1,66*
Cc1ccccc1Nc1cccc2nonc12,2,-5,5,-3,0,-4
COc1cccc(OC)c1C(=O)NC(=S)Nc1cc(-c2nc3ccccc3[nH]2)ccc1Cl,0,-2,20,-17,0,74*
O=C(C[n+]1cc(-c2ccc(Cl)cc2)n2c1CCC2)N1c2ccccc2Sc2ccccc21,0,-2,-14,-4,-2,12
CCSc1cc(C)nc2c(-c3ccccc3)cnn12,0,-3,-4,-19,-3,59*
Cc1ccc(C(=O)c2c3ccc([N+](=O)[O-])cc3[n+]([O-])n2CCC(N)=O)cc1,0,-5,-6,-7,0,62*
CCOC(=O)C1=C(C)c2ccccc2OC1(CC)C(=O)OCC (stereo unspecified),.,.,-15,-20,.,10
O=C(Nc1ccccn1)c1ccc([N+](=O)[O-])cc1Cl,0,-4,-7,-5,-1,56*
O=C(CSc1nccc(=O)[nH]1)Nc1cccc(S(=O)(=O)N2CCOCC2)c1,1,-2,1,5,1,14
Cc1cccn2c(=O)c3cc(C(=O)NCc4cccnc4)c(=N)n(C(C)C)c3nc12,-2,-6,-16,14,-2,41*
SMILES,V1aR counter,OXTR potentiate,OX1R antag-1,CHO parental Ca,OXTR ag,OX1R antag-2
COc1ccccc1/C=C1\SC(=S)N(CCC(=O)N2CCCCC2CCO)C1=O (stereo unspecified),7,-5,-25,-37,1,0
O=C(Cn1ccc(NC(=O)OCc2ccccc2)nc1=O)NCCc1c[nH]c2ccccc12,0,-5,-11,-18,0,-4
COc1ccc(C)cc1NC(=O)COC(=O)c1c(C)nn(-c2ccccc2)c1C,4,-9,37,-1,3,30*
Oc1c(Br)cc(Br)cc1CNc1cccc2cccnc12,-1,-20,5,-9,-1,29*
CC(C)(CO)NS(=O)(=O)c1ccc2c(c1)Cc1cc(S(=O)(=O)NC(C)(C)CO)ccc1-2,1,4,-3,-4,1,-5
O=C(NC1CC1)C1CCN(C2CCN(C(=O)c3ccc4cccc(F)c4n3)CC2)CC1,-1,-25,9,6,0,7
CCN(CC)S(=O)(=O)c1cccc(NC(=O)CC2CCCC2)c1,0,-8,-25,-9,-1,20
CC1CN(C(=O)CCC(=O)N2CCOCC2)c2ccccc2O1 (stereo unspecified),-2,-5,-2,12,-1,0
COC(=O)c1ccc(N2CCN(S(=O)(=O)c3ccc4ccccc4c3)CC2)c([N+](=O)[O-])c1,5,-20,23,38*,4,46
CC1CCN(CCCNc2cc(NCCO)c([N+](=O)[O-])c3nonc23)CC1,0,-3,-2,0,1,38*
Cc1ccc(-n2c(C)cc(C(=O)CSc3nncs3)c2C)cc1,5,-7,92*,24,4,57*
O=C(NCCn1cc(SCc2ccccc2F)c2ccccc21)c1c(F)cccc1F,2,-6,2,80*,1,26
CCOC(=O)c1oc2ccccc2c1COC(=O)CNC(=O)c1ccccc1OC,0,-10,-6,-19,-2,68*
CCOC(=O)C1CCN(C(=O)C2CCN(S(=O)(=O)N3CCC4(CC3)OCCO4)CC2)CC1,2,-2,-12,-8,0,-2
